From paper PMC6118327 (Biochimica et biophysica acta. Biomembranes, 2017) come the findings set out here.

The target in assay [1] is T1, mUCP3 (Mus musculus, UniProt P56501).
T1 sequence (P56501 1-308): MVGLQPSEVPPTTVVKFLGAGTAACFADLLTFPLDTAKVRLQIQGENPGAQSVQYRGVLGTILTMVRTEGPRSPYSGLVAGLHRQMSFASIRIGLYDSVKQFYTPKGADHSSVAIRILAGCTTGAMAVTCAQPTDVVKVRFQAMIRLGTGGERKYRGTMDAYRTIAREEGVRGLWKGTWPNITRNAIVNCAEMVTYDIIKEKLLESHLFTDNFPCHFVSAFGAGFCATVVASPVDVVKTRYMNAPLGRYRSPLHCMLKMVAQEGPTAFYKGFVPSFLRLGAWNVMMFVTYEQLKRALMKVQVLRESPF
It counts as biochemical. The note with it: for dependence of mUCP3 inhibition on AA concentration: 10 vs 15 mol% AA, 1 mM ATP, 2 mM ADP, 5 mM AMP. A digest of the protocol: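 Recombinant mouse protein reconstituted into DOPC/DOPE/CL (45:45:10) liposomes. Bilayers formed at 1.5 mg/ml lipid, 6 μg protein/mg lipid, AA 10 or 15 mol%. Run in 50 mM Na₂SO₄/10 mM MES/10 mM Tris/0.6 mM EGTA, pH 7.35, 32°C. I/V recorded −50 to +50 mV, including with 2 mM ATP. G from linear fit at 0 mV gives relative conductance. IC50 and maximum inhibition come from a four-parameter logistic fit. AA-dependence tested at 1 mM ATP, 2 mM ADP, 5 mM AMP. Mean ± SD, ≥3 experiments.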

For assay [2], the target named is T2, mUCP1R277L (Mus musculus, UniProt P12242, R277L).
T2 sequence (P12242 1-307 R277L): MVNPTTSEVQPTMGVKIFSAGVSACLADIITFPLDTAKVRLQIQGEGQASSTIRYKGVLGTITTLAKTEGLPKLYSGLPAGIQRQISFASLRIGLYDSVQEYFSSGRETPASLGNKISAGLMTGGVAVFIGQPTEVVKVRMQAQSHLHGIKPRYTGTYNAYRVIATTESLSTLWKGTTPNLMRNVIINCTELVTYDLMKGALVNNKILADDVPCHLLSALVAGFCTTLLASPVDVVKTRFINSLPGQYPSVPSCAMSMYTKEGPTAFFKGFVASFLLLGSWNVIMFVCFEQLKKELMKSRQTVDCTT
Briefly: Relative conductance of UCP1 mutant in planar bilayer membranes. Format: biochemical. The conditions noted are these: PN 5 mM; 15 mol% AA. A digest of the protocol:
(§1)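 Arginine point mutants made by site-directed mutagenesis, expressed in E. coli Rosetta and reconstituted like wild type. Planar DOPC/DOPE/CL (45:45:10) bilayers carried 15 mol% AA; buffer pH 7.35, 32°C. Relative conductance compared with wild type after nucleotide addition: UCP1 mutants 5 mM ATP, ADP or AMP; UCP3 mutant 2 mM ATP, 4 mM ADP or 8 mM AMP. Mean ± SD, ≥3 experiments.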

Assay [3] addresses T1, mUCP3. Briefly: AFM recognition imaging and force spectroscopy, PN-UCP bond lifetime. Format: binding. The conditions noted are these: for change of UCP3-PN lifetime with AA concentration: 15 mol% vs 10 mol% AA; for lifetime of mUCP3-PN interaction: PN bound to AFM tip, supported EPL membranes, pH 7.35, 21°C. A digest of the protocol:
(§2)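 Mouse protein from E. coli inclusion bodies, solubilised in 2% SLS and reconstituted into EPL liposomes. Proteoliposomes incubated 10 min on fresh mica to form supported bilayers. For AA competition, mixed with AA liposomes to 1 mg/ml final lipid. AFM tips carried EDA-ATP, -ADP or -AMP via PEG-acetal linker. Recognition imaging plus force spectroscopy run in 50 mM Na₂SO₄/10 mM MES/10 mM Tris/0.6 mM EGTA, pH 7.35, 21°C. Lifetimes from maximum-likelihood Bell-Evans fits; mean ± SD, ≥3 experiments.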

The target in assay [4] is T3, mUCP1 R84Q (Mus musculus, UniProt P12242, R84Q).
T3 sequence (P12242 1-307 R84Q): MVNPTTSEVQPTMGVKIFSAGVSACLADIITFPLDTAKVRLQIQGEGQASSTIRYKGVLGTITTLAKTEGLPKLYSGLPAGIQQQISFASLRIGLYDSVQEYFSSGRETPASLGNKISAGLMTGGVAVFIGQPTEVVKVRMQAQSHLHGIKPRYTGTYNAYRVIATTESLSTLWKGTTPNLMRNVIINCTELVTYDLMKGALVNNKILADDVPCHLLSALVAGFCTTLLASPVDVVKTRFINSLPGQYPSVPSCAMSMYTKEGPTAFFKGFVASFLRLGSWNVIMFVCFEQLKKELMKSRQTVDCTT
Briefly: Relative conductance of UCP1 mutant in planar bilayer membranes. It counts as biochemical. The note with it: PN 5 mM; 15 mol% AA. The method in brief:
as §1

In assay [5] the target is T4, mUCP1R183T (Mus musculus, UniProt P12242, R183T).
T4 sequence (P12242 1-307 R183T): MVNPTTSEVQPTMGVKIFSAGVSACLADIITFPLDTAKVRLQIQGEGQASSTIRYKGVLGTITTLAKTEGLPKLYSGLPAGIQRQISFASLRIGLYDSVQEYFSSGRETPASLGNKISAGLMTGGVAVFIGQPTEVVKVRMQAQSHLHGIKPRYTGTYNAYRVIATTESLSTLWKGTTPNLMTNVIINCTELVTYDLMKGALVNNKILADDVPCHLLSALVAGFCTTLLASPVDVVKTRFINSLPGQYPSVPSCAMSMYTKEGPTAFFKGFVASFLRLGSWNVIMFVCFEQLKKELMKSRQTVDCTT
Described as above. Format: biochemical. The conditions noted are these: PN 5 mM; 15 mol% AA. The method in brief: as §1

The target of assay [6] is T5, mUCP3R84Q (Mus musculus, UniProt P56501, R84Q).
T5 sequence (P56501 1-308 R84Q): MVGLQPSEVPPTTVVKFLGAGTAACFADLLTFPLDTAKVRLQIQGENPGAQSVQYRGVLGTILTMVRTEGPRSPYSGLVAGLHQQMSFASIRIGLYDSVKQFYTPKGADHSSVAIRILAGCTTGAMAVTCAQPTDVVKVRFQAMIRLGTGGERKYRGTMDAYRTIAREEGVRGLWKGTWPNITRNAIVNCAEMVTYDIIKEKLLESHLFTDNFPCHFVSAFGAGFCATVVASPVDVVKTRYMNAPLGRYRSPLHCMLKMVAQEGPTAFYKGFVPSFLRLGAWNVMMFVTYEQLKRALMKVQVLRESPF
Briefly: Relative conductance of UCP3 mutant in planar bilayer membranes. Format: biochemical. The conditions noted are these: 2 mM ATP, 4 mM ADP or 8 mM AMP; 15 mol% AA. The method in brief:
as §1

Assay [7] has as its target T6, mUCP1 (Mus musculus, UniProt P12242).
T6 sequence (P12242 1-307): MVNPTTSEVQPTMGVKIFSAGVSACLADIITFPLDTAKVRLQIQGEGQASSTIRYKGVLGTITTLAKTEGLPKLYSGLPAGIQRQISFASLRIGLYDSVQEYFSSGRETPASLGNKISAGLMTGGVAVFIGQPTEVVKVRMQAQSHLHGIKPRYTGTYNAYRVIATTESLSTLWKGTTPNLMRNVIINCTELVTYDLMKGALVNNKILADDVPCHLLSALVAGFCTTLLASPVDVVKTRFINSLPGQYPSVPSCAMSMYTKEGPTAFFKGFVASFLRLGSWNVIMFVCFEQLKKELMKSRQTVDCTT
Briefly: AFM recognition imaging and force spectroscopy, PN-UCP bond lifetime. Format: binding. The note with it: for change of UCP1-PN lifetime with AA concentration: 15 mol% vs 10 mol% AA; for lifetime of mUCP1-PN interaction: PN bound to AFM tip, supported EPL membranes, pH 7.35, 21°C. The method in brief:
as §2

The target of assay [8] is T6, mUCP1. Format: biochemical. The note with it: for maximum inhibition of mUCP1 / extent of inhibition at high PN concentration: 15 mol% AA; for extent of inhibition at high PN concentration: DOPC/DOPE/CL membranes, pH 7.35, 32°C. The method in brief:
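Inclusion-body mouse protein reconstituted into DOPC/DOPE/CL (45:45:10) proteoliposomes. Planar bilayers made at 1.5 mg/ml lipid, AA 10 or 15 mol% in the lipid solution, sulfate/MES/Tris/EGTA buffer pH 7.35, 32°C. I/V swept −50 to +50 mV; G at zero voltage from linear fit, normalised to AA-only and UCP+AA membranes. Titrations of nucleotides or phosphate fitted by four-parameter logistic for IC50 and maximum inhibition. AA comparison used 1 mM ATP, 2 mM ADP, 2 mM AMP. Mean ± SD, ≥3 experiments.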

Assay [9] has as its target T1, mUCP3. Format: biochemical. The note with it: membrane reconstituted with AA and mUCP3, pH gradient; seven independent experiments.
The mark [10] stands for this setting: DOPC/DOPE/CL membranes, 15 mol% AA, pH 7.35, 32°C.
The mark [11] stands for this setting: lower FFA concentrations vs 15 mol% AA.

For the molecule `Nc1ncnc2c1ncn2[C@@H]1O[C@H](COP(=O)(O)OP(=O)(O)OP(=O)(O)O)[C@@H](O)[C@H]1O` [ATP], in [1] (2 mM ATP, 15 mol% AA), the “current I and total membrane conductance G after addition of inhibitor” value was “decreased”. In addition, the “dependence of mUCP3 inhibition on AA concentration” value in assay [1] was “higher at lower AA concentration”. Besides, the “PN concentration at which maximum inhibition is achieved” value in [1] (setting [10]) is reported as “approx. 4 mM”. The “inhibition of mutant compared to mUCP1 wt” value in [2], in assay [4] and in assay [5] was “similarly reduced” each time. Moreover, the “change of UCP3-PN lifetime with AA concentration” value (from here on “change of UCP3-PN lifetime”) in assay [3] was “significantly increased”. Also, in assay [3], the “lifetime of mUCP3-PN interaction” value was determined as 1.33 s. Also, the “inhibition of mutant compared to wild type mUCP3” value in assay [6] is recorded as “decreased the strength”. Besides, the “change of UCP1-PN lifetime with AA concentration” value (shortened to “change of UCP1-PN lifetime”) in assay [7] is given as “significantly increased”. In addition, the “lifetime of mUCP1-PN interaction” value in assay [7] worked out at 1.12 s.

For `Nc1ncnc2c1ncn2[C@@H]1O[C@H](COP(=O)(O)OP(=O)(O)O)[C@@H](O)[C@H]1O` [ADP], in assay [8], the “maximum inhibition of mUCP1” value is given as “lower than 100%” and the “extent of inhibition at high PN concentration” value was “partially inhibit”. Also, in assay [8] (setting [11]), the “change in maximum inhibition of mUCP1 at lower FFA concentration” value is “No change” and the “effect of FFA concentration on IC50 of mUCP1 inhibition” value was “affected”. In assay [1], the “dependence of mUCP3 inhibition on AA concentration” value is on record as “less”. Also, in assay [3], the “change of UCP3-PN lifetime” value is “not significant” and the “lifetime of mUCP3-PN interaction” value was found to be 0.56 s. In addition, in assay [4], the “inhibition of mutant compared to mUCP1 wt” value is “did not affect”. In [5], the “inhibition of mutant compared to mUCP1 wt” value is reported as “impaired inhibition”. Moreover, in assay [6], the “inhibition of mutant compared to wild type mUCP3” value is given as “decreased the strength”. Moreover, in assay [7], the “change of UCP1-PN lifetime” value is listed as “significantly increased” and the “lifetime of mUCP1-PN interaction” value came to 0.75 s.

As for `OC[C@H]1O[C@@H]2O[C@H]3[C@H](O)[C@@H](O)[C@@H](O[C@H]4[C@H](O)[C@@H](O)[C@@H](O[C@H]5[C@H](O)[C@@H](O)[C@@H](O[C@H]6[C@H](O)[C@@H](O)[C@@H](O[C@H]7[C@H](O)[C@@H](O)[C@@H](O[C@H]1[C@H](O)[C@H]2O)O[C@@H]7CO)O[C@@H]6CO)O[C@@H]5CO)O[C@@H]4CO)O[C@@H]3CO` [α-cyclodextrin, alpha-cyclodextrin], in [1] (extraction of FA from the membrane), the “membrane total conductance after addition of α-cyclodextrin” value is recorded as “decrease of membrane total conductance”.

For the molecule `Nc1ncnc2c1ncn2[C@@H]1O[C@H](COP(=O)(O)O)[C@@H](O)[C@H]1O` [AMP], in [8], the “maximum inhibition of mUCP1” value is given as “lower than 100%” and the “extent of inhibition at high PN concentration” value is “partially inhibit”. The “extent of inhibition at high inhibitor concentration” value in assay [1] (setting [10]) is reported as “fully inhibit”. For the same molecule, in [2], the “inhibition of mutant compared to mUCP1 wt” value was “no longer able to inhibit”. Besides, in assay [3], the “change of UCP3-PN lifetime” value is recorded as “unaffected” and the “lifetime of mUCP3-PN interaction” value worked out at 0.13 s. Moreover, the “inhibition of mutant compared to mUCP1 wt” value in assay [4] is on record as “did not affect”. Further, the “inhibition of mutant compared to wild type mUCP3” value in assay [6] was “did not affect”. Also, in assay [7], the “change of UCP1-PN lifetime” value was “unaffected” and the “lifetime of mUCP1-PN interaction” value came to 0.16 s.

B1: mUCP3: recombinant mouse uncoupling protein 3 reconstituted in planar lipid membranes (protein, UniProt P56501 1-308, looked up)
Putative mitochondrial …: MVGLQPSEVPPTTVVKFLGAGTAACFADLLTFPLDTAKVRLQIQGENPGAQSVQYRGVLGTILTMVRTEGPRSPYSGLVAGLHRQMSFASIRIGLYDSVKQFYTPKGADHSSVAIRILAGCTTGAMAVTCAQPTDVVKVRFQAMIRLGTGGERKYRGTMDAYRTIAREEGVRGLWKGTWPNITRNAIVNCAEMVTYDIIKEKLLESHLFTDNFPCHFVSAFGAGFCATVVASPVDVVKTRYMNAPLGRYRSPLHCMLKMVAQEGPTAFYKGFVPSFLRLGAWNVMMFVTYEQLKRALMKVQVLRESPF
As to B1, the “proton transport rate κ” value in assay [9] was 2.56 ± 0.79 s⁻¹.
